High-throughput results as filed in PubChem.
Many of the other results were omitted from the sample, so hits are more common in it than they were.
Dynein cargo inh = blocks dynein driven cargo transport along microtubules; 3617.4 mouse cells, GR-EGFP nuclear translocation imaging; test concentration mostly 20 µM; stimulated with dexamethasone, 1 µM; hits give low values; hit rate 0.47% among 220,000; z-score, hits read low;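 active = plate z-score of nuclear minus cytoplasmic receptor signal below a set negative limit, without overly bright fluorescence or cell loss, cut at about -3.5 in these data, passing the limit was not always enough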;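 also: z-score of nuclear minus cytoplasmic ring GR-EGFP intensity difference per well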
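Buffer or medium: tetracycline-free induction medium containing charcoal-stripped FBS / Reagent: dexamethasone agonist, 1.0 µM final, for 30 min / Technique: automated 10x imaging of fixed Hoechst-stained cells / Times: induction 48 h, compound 1 h, agonist 30 min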
Lmaj promast = Leishmania major promastigote growth inhibition; hit rate 9% among 200,000; inhibition, % at 10 µM; AID 1063; Leishmania major promastigotes, resazurin fluorescence viability; in the data active = inhibition above about 50%;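 also: promastigotes grown with compound for 44 hours at 28 °C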
XBP1 UPR activ = activators of adaptive arm of unfolded protein response (XBP1); hit rate 0.33% among 330,000; activation, % at 20 µM; CHO-XBP1 luciferase reporter, IRE1-XBP1 UPR activation, luminescence; percent of tunicamycin response, DMSO as zero;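 active = versus positive control, 20 µM dose yields 30% or more activation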
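Material: IRE1-XBP1 luciferase reporter CHO line / Quantity: one thousand reporter cells per well / Buffer or medium: F12 with 10% serum / Compound: 20 µM single concentration, DMSO 1% / Times: 6 h treatment, 37 °C / Detection: Steady-Glo luciferase glow luminescence, 10 min after reagent addition / Benchmarks: tunicamycin high, DMSO low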
T cruzi repl = T. cruzi replication inhibition. T. cruzi beta-gal in NIH3T3, luminescence, 90 h. inhibition, % (test concentration not listed). hit rate 1.4% among 300,000. AID 1885;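 active = mean inhibition across valid replicates above about 55%, limit read from the data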;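 also: signal also drops with host cell toxicity which is not excluded here; higher percent means less beta-gal luminescence so fewer parasites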
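System: Mouse NIH/3T3 fibroblasts infected with β-gal-expressing T. cruzi Tulahuen C4 | Quantity: NIH/3T3 cells, 5,000 per well | Reagent: 5000 reporter trypomastigotes per well | Dosing: Compound pinned at 50 nL/well, DMSO | Schedule: 3 h host attachment, then at least 90 h co-culture | Detection: GalScreen luminescence, 60 min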
CHOP UPR activ = activators of apoptotic arm of unfolded protein response (CHOP); hit rate 0.34% among 330,000; activation, % at 10 µM; CHO-CHOP luciferase reporter, UPR activation, luminescence; percent of tunicamycin response over DMSO baseline;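 active = at 10 µM dose, activation of 40% or more, normalized to positive control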
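Dosing – one dose, 10 µM in 0.5% DMSO · System – CHO-CHOP cells, stable luciferase reporter of PERK-eIF2a-CHOP signalling · Input – 500 cells/well · Control set – tunicamycin 10 µg/mL final as positive, DMSO-only wells as negative · Timing – 6 h compound treatment, 37 °C · Measure – % activation vs tunicamycin · Technique – luminescence read with Steady-Glo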
CHOP inh = blocks CHOP induction under ER stress. hit rate 3.8% among 220,000. CHO-K1 CHOP-promoter luciferase, tunicamycin-induced, 15-18 h. inhibition, % at 10 µM. AID 2732;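 active = compounds that reduced the stress-induced luciferase reporter signal by more than about 70% of percent inhibition, limit read from the data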
Of the large screens only hits and unclear results are named; the others gave an inactive call.

Cc1ccc(SCC(=O)Nc2cccc(C(=O)NC(C)(C)C)c2)cc1	Lmaj promast 95
O=c1[nH]c(CN2CCc3ccccc32)nc2scc(-c3cccs3)c12	CHOP inh 88
CN(C)c1ccc(NC(=O)CCCc2ccccc2)cc1	Lmaj promast 76.5
CC1CCCN(CCCCOc2cccc(Br)c2)C1 (configuration not stated)	Lmaj promast 99
Cc1ccccc1N1C(=O)c2cccc([N+](=O)[O-])c2C1=O	none (no result: XBP1 UPR activ, T cruzi repl, CHOP UPR activ)
COc1cc2c(C(=O)N3CCN(c4cccc(Cl)c4)CC3)cn(CC(C)C)c(=O)c2cc1OC	Lmaj promast 58
COc1cccc2sc(=NC(=O)CS(=O)(=O)c3ccc(Cl)cc3)n(C)c12	T cruzi repl 60 (no result: Dynein cargo inh, Lmaj promast, CHOP inh)
Fc1ccc(-c2nc(-c3cccs3)[nH]c2-c2ccc(F)cc2)cc1	Lmaj promast 99, T cruzi repl inconclusive, CHOP inh 74
Cc1cc(C(=O)C(=O)N(C)C)c(C)n1-c1ccc([N+](=O)[O-])cc1	none
CCN1CCN(c2c(/C=C3\SC(=S)N(Cc4ccco4)C3=O)c(C)c(C#N)c(=O)n2C)CC1	none (no result: Lmaj promast)
CCOc1ccccc1NC(=S)N1CCC(NC(=O)NC23CC4CC(CC(C4)C2)C3)CC1	Lmaj promast 60
CC1=C(C)CC(C(=O)Nc2cccc([N+](=O)[O-])c2)C(C(=O)O)C1 (configuration not stated)	Lmaj promast 67
COc1ccc(S(=O)(=O)N2CCN(c3ccccc3OC)CC2)cc1C(=O)N1CCCCC1	none (no result: Dynein cargo inh, Lmaj promast, CHOP inh)
CC(=O)c1cccc(CN2CCCC(CCC(=O)NCc3ccccc3F)C2)c1 (configuration not stated)	Lmaj promast 91.5, T cruzi repl 61.4
CCN(C[C@H]1N[C@@](CC)(C(=O)OC)[C@H]2C(=O)N(Cc3ccccc3)C(=O)[C@@H]12)S(=O)(=O)c1ccc(OC(F)(F)F)cc1	none (no result: Dynein cargo inh, Lmaj promast, T cruzi repl, CHOP inh)
CCn1nnc2cc(C(=O)Nc3cc(OC)cc(OC)c3)ccc21	none (no result: Dynein cargo inh, Lmaj promast, CHOP inh)
Cc1ccccc1Oc1cccc(C(=O)/C(C#N)=C/N(C)C)c1	none
COc1ccc(C(=O)NCC(c2cccnc2)N2CCN(c3ccccc3)CC2)cc1OC (configuration not stated)	Lmaj promast 81
COc1ccc(NS(=O)(=O)c2cc(NC(=O)c3cnccn3)ccc2OC)cc1Br	Lmaj promast 95
COc1cccc(NC(=S)NCCC(c2ccccc2)c2ccccc2)c1	Lmaj promast 100.4
CCCCN(CCCC)CC(O)COc1ccccc1Br (configuration not stated)	none
O=C(CSc1ccc(Cl)cc1)Nc1cccc(-c2nnc(-c3ccco3)o2)c1	none
COc1ccc(CC(=O)Nc2cccnc2)cc1	none (no result: Dynein cargo inh, Lmaj promast, CHOP inh)
CN1CCc2nc(SCc3ccc(Cl)cc3)c(C#N)c(-c3cccs3)c2C1	T cruzi repl 58 (no result: CHOP inh)
COC(=O)c1cccc(Oc2cccc(Cl)n2)c1	none
OC(COC(c1ccccc1)c1ccccc1)CN1CCCCC1 (configuration not stated)	Lmaj promast 99.2
Cc1cc(C(=O)N/N=C/c2ccco2)n[nH]1	none
CCC(=O)c1ccc(OCC(O)CN2CCN(S(=O)(=O)N3CCCCC3)CC2)cc1 (configuration not stated)	none
O=C(CNC(=O)c1ccc(Cl)c([N+](=O)[O-])c1)OCN1C(=O)c2ccccc2C1=O	none (no result: Dynein cargo inh, Lmaj promast, CHOP inh)
C=CCN1C(=O)C(=O)N(CC(=O)NCC(=O)Nc2ccc(F)c(F)c2F)C1=O	none (no result: Dynein cargo inh, Lmaj promast, T cruzi repl, CHOP inh)
CCCCCN1CC(=O)N2Cc3[nH]c4ccccc4c3C[C@H]2C1=O	none (no result: Dynein cargo inh, Lmaj promast, CHOP inh)
NC(=O)CCn1nc(-c2ccc(Cl)cc2)c2ccccc2c1=O	none
CCn1c2ccccc2c2cc(CN3CCN(S(C)(=O)=O)CC3)ccc21	Lmaj promast 68
COc1ccc(C(=O)O)cc1S(=O)(=O)N1CCSCC1	none (no result: Dynein cargo inh, Lmaj promast, CHOP inh)
Cc1ccc(Nc2nc(N)nc(CN3CCN(C)CC3)n2)cc1C	none (no result: XBP1 UPR activ, T cruzi repl, CHOP UPR activ)
Cc1oc2c(CN3CCCC3)c(O)ccc2c(=O)c1-c1ccccc1	none
COc1cc(S(=O)(=O)N(Cc2cccnc2)Cc2ccco2)ccc1-n1cnnn1	none
CN(C)c1nc(NC(C)(C)C)nc(NC(C)(C)C)n1	Lmaj promast 60, T cruzi repl 59
COc1ccc(-n2c(-c3ccccc3)cc3c2CCCC3=O)cc1	Lmaj promast 80
C[n+]1c2n(c3ccccc31)N=C(c1ccccc1)CS2	Lmaj promast 98
O=C(CNC(=O)c1ccc2c(=O)n3c(nc2c1)CCC3)Nc1ccc(F)c(F)c1	none (no result: Dynein cargo inh, Lmaj promast, CHOP inh)
c1ccc(C2=Nc3ccccc3OC2)cc1	Lmaj promast 69
Cc1c([N+](=O)[O-])cnc(Sc2ccccc2)c1[N+](=O)[O-]	none (no result: Dynein cargo inh, Lmaj promast, CHOP inh)
CSCCC(NC(=O)COc1ccccc1)C(=O)NCCOc1ccccc1 (configuration not stated)	none (no result: Dynein cargo inh, Lmaj promast, T cruzi repl, CHOP inh)
COc1ccc(-c2c(C(F)(F)F)oc3c(CN4CCN(C)CC4)c(O)ccc3c2=O)cc1	Lmaj promast 100
CN(C)CC/C=C1/c2ccccc2COc2ccccc21	none (no result: Dynein cargo inh, Lmaj promast, XBP1 UPR activ, CHOP UPR activ)
O=C1N/C(=N\N=C\c2ccccn2)SC1Cc1cccc(SC(F)F)c1 (configuration not stated)	T cruzi repl 69
COc1ccc(OC)c(NC(=O)c2cc(-c3ccc(C)cc3O)n[nH]2)c1	CHOP inh 87.4
Cc1ccc2c(c1)N(C(=O)CCC(=O)NCCCN1CCN(C)CC1)CC(C)O2 (configuration not stated)	none (no result: Dynein cargo inh, Lmaj promast, CHOP inh)
Cc1nc2c(-c3ccccc3)c(C)[nH]n2c(=O)c1Cc1ccccc1	none
O=S(=O)(c1cccc(NC(=S)Nc2ccc(Br)cc2Cl)c1)N1CCOCC1	Lmaj promast 51.8
CCOC(=O)c1c(S(=O)(=O)N2CCN(c3ccc(C(C)=O)cc3)CC2)c(C)n(C)c1C	none (no result: Dynein cargo inh, Lmaj promast, CHOP inh)
COc1ccc(N(CCCN2C(=O)c3cccc4cccc(c34)C2=O)C(=O)c2cccnc2)cc1	Lmaj promast 51, T cruzi repl 68
CCS(=O)(=O)N1CCN(C(C)CCc2ccccc2)CC1 (configuration not stated)	Lmaj promast 75
COc1cc(-c2nc(-c3ccccc3)c(-c3ccc(F)cc3)[nH]2)cc2c1OCO2	CHOP inh 70.3
O=C(Nc1cc(Oc2ccccc2)cc([N+](=O)[O-])c1)C12CC3CC(C1)CC(n1cnc(Cl)n1)(C3)C2	Lmaj promast 80, T cruzi repl 62
O=C(Nc1ccccc1F)Nc1cc(S(=O)(=O)N2CCOCC2)ccc1N1CCCC1	none
c1ccc(-c2nc(NCCCN3CCOCC3)c3ccccc3n2)cc1	Lmaj promast 62.2
Cn1c(NCCCN2CCOCC2)nc2c1c(=O)n(Cc1ccc(Cl)c(Cl)c1)c(=O)n2C	Lmaj promast 99
